Test results reported in ChEMBL document CHEMBL1139673, “Factor VIIa inhibitors: gaining selectivity within the trypsin family” (Bioorg Med Chem Lett, 2006).

Columns and labels:
Homo sapiens = organism: Homo sapiens; assay: Selectivity for factor 7a versus trypsin
How it was run: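 Apparent Ki (Morrison tight-binding fit) from two chromogenic assays, both at room temperature with substrate at Km and A405 monitored over time. FVIIa: 7 nM factor VII with 11 nM recombinant soluble human tissue factor in Tris pH 7.4, NaCl, 5.0 mM CaCl2, 1.5 mM EDTA, Tween 20, 10% DMSO; CH3SO2-D-CHA-But-Arg-pNA 500 µM. Trypsin: 10 nM, same buffer without CaCl2; Tosyl-Gly-Pro-Lys-pNA 25 µM.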

Coagulation factor VII = target: T1, Coagulation factor VII (Homo sapiens, UniProt P08709); assay: Binding affinity to factor 7a
T1 sequence (P08709 whole entry): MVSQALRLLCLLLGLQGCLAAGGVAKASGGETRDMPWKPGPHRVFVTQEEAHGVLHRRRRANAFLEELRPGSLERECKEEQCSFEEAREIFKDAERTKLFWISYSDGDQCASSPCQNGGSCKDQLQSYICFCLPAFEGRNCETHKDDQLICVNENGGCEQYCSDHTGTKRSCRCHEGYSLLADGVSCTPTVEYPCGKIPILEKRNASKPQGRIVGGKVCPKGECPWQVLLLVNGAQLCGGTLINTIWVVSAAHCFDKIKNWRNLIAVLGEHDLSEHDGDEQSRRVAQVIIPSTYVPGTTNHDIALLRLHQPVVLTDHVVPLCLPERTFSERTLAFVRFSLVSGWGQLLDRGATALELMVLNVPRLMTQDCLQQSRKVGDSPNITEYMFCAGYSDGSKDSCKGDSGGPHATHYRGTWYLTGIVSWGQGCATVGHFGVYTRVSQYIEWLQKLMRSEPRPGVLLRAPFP

Structure (SMILES)	Selectivity ratio (Homo sapiens)	Ki (Coagulation factor VII)
Cc1cccc(-c2cc(C(CC(=O)O)C(=O)O)cc(-c3nc4cc(C(=N)N)ccc4[nH]3)c2O)c1 (stereo unspecified)	108	–
CC(=O)Nc1cccc(-c2cc(C(CC(=O)O)C(=O)O)cc(-c3nc4ccc(C(=N)N)cc4[nH]3)c2O)c1 (stereo unspecified)	–	110 nM
N=C(N)c1ccc2[nH]c(-c3cc(C(CC(=O)O)C(=O)O)cc(-c4cc(Cl)cc(Cl)c4O)c3O)nc2c1 (stereo unspecified)	421	14 nM
CC(C)c1cccc(-c2cc(C(CC(=O)O)C(=O)O)cc(-c3nc4ccc(C(=N)N)cc4[nH]3)c2O)c1 (stereo unspecified)	–	76 nM
N=C(N)c1ccc2[nH]c(-c3cc(C(CC(=O)O)C(=O)O)cc(-c4cccc(Cl)c4Cl)c3O)nc2c1 (stereo unspecified)	44	–
N=C(N)c1ccc2[nH]c(-c3cc(C(CC(=O)O)C(=O)O)cc(-c4ccccc4N)c3O)nc2c1 (stereo unspecified)	41	–
N#Cc1cccc(-c2cc(C(CC(=O)O)C(=O)O)cc(-c3nc4cc(C(=N)N)ccc4[nH]3)c2O)c1 (stereo unspecified)	71	77 nM
N=C(N)c1ccc2[nH]c(-c3cc(C(CC(=O)O)C(=O)O)cc(-c4cccc(N)c4)c3O)nc2c1 (stereo unspecified)	250	36 nM
N=C(N)c1ccc2[nH]c(-c3cc(C(CC(=O)O)C(=O)O)cc(-c4cc(Cl)ccc4O)c3O)nc2c1 (stereo unspecified)	2500	5.4 nM
COc1ccc(C#N)cc1-c1cc(C(CC(=O)O)C(=O)O)cc(-c2nc3cc(C(=N)N)ccc3[nH]2)c1O (stereo unspecified)	54	280 nM
N=C(N)c1ccc2[nH]c(-c3cc(C(CC(=O)O)C(=O)O)cc(-c4ccc(F)c(Cl)c4)c3O)nc2c1 (stereo unspecified)	34	–
Cc1cccc(NC(=O)Cc2cc(C(CC(=O)O)C(=O)O)cc(-c3nc4cc(C(=N)N)ccc4[nH]3)c2O)c1 (stereo unspecified)	102	54 nM
N=C(N)c1ccc2[nH]c(-c3cc(C(CC(=O)O)C(=O)O)cc(-c4cc([N+](=O)[O-])ccc4O)c3O)nc2c1 (stereo unspecified)	8500	6 nM
N=C(N)c1ccc2[nH]c(-c3cc(C(CC(=O)O)C(=O)O)cc(-c4cc(Cl)cc(Cl)c4Cl)c3O)nc2c1 (stereo unspecified)	39	210 nM
N=C(N)c1ccc2nc(-c3cc(C(CC(=O)O)C(=O)O)cc(-c4ccc(Cl)cc4)c3O)[nH]c2c1 (stereo unspecified)	–	440 nM
N=C(N)c1ccc2nc(-c3cc(C(CC(=O)O)C(=O)O)cc(-c4ccccc4[N+](=O)[O-])c3O)[nH]c2c1 (stereo unspecified)	–	22 nM
N=C(N)c1ccc2[nH]c(-c3cc(C(CC(=O)O)C(=O)O)cc(-c4cccnc4)c3O)nc2c1 (stereo unspecified)	31	550 nM
N=C(N)c1ccc2[nH]c(-c3cc(C(CC(=O)O)C(=O)O)cc(-c4cc(Cl)cc(Br)c4O)c3O)nc2c1 (stereo unspecified)	398	9 nM
N=C(N)c1ccc2nc(-c3cc(C(CC(=O)O)C(=O)O)cc(-c4ccccc4N)c3O)[nH]c2c1 (stereo unspecified)	–	420 nM

Structure (SMILES)	Selectivity ratio (Homo sapiens)	Ki (Coagulation factor VII)
COc1ccc(-c2cc(C(CC(=O)O)C(=O)O)cc(-c3nc4cc(C(=N)N)ccc4[nH]3)c2O)cc1 (stereo unspecified)	1	2250 nM
Cc1cccc(-c2cc(C(CC(=O)O)C(=O)O)cc(-c3nc4ccc(C(=N)N)cc4[nH]3)c2O)c1 (stereo unspecified)	–	38 nM
N=C(N)c1ccc2[nH]c(-c3cc(C(CC(=O)O)C(=O)O)cc(-c4c(O)cc(Cl)cc4Cl)c3O)nc2c1 (stereo unspecified)	192	25 nM
CC(C)c1cccc(-c2cc(C(CC(=O)O)C(=O)O)cc(-c3nc4cc(C(=N)N)ccc4[nH]3)c2O)c1 (stereo unspecified)	40	–
CC(=O)c1cccc(-c2cc(C(CC(=O)O)C(=O)O)cc(-c3nc4cc(C(=N)N)ccc4[nH]3)c2O)c1 (stereo unspecified)	197	33 nM
CC(C)(C)c1ccc(-c2cc(C(CC(=O)O)C(=O)O)cc(-c3nc4cc(C(=N)N)ccc4[nH]3)c2O)cc1 (stereo unspecified)	1	16000 nM
Cc1ccccc1-c1cc(C(CC(=O)O)C(=O)O)cc(-c2nc3cc(C(=N)N)ccc3[nH]2)c1O (stereo unspecified)	16	500 nM
N=C(N)c1ccc2[nH]c(-c3cc(C(CC(=O)O)C(=O)O)cc(-c4cc(Cl)cc(Cl)c4)c3O)nc2c1 (stereo unspecified)	98	–
N=C(N)c1ccc2[nH]c(-c3cc(C(CC(=O)O)C(=O)O)cc(-c4ccccc4O)c3O)nc2c1 (stereo unspecified)	1080	13 nM
N#Cc1ccc(O)c(-c2cc(C(CC(=O)O)C(=O)O)cc(-c3nc4cc(C(=N)N)ccc4[nH]3)c2O)c1 (stereo unspecified)	2960	12 nM
N=C(N)c1ccc2[nH]c(-c3cc(C(CC(=O)O)C(=O)O)cc(-c4cc(N)ccc4O)c3O)nc2c1 (stereo unspecified)	1790	10 nM
N=C(N)c1ccc2[nH]c(-c3cc(C(CC(=O)O)C(=O)O)cc(-c4ccccc4)c3O)nc2c1 (stereo unspecified)	91	74 nM
N=C(N)c1ccc2nc(-c3cc(C(CC(=O)O)C(=O)O)cc(-c4cccc(CO)c4)c3O)[nH]c2c1 (stereo unspecified)	–	21 nM
COc1ccc(F)cc1-c1cc(C(CC(=O)O)C(=O)O)cc(-c2nc3cc(C(=N)N)ccc3[nH]2)c1O (stereo unspecified)	52	330 nM
Cc1ccc(-c2cc(C(CC(=O)O)C(=O)O)cc(-c3nc4cc(C(=N)N)ccc4[nH]3)c2O)cc1 (stereo unspecified)	8	–
N=C(N)c1ccc2[nH]c(-c3cc(C(CC(=O)O)C(=O)O)cc(-c4cccc(Cl)c4)c3O)nc2c1 (stereo unspecified)	59	66 nM
N=C(N)c1ccc2nc(-c3cc(C(CC(=O)O)C(=O)O)cc(-c4cccc(Cl)c4Cl)c3O)[nH]c2c1 (stereo unspecified)	–	270 nM
N=C(N)c1ccc2nc(-c3cc(C(CC(=O)O)C(=O)O)cc(-c4cc(F)cc(F)c4)c3O)[nH]c2c1 (stereo unspecified)	–	68 nM
N=C(N)c1ccc2[nH]c(-c3cc(C(CC(=O)O)C(=O)O)cc(-c4ccc(Cl)cc4)c3O)nc2c1 (stereo unspecified)	2	–

Structure (SMILES)	Selectivity ratio (Homo sapiens)	Ki (Coagulation factor VII)
N=C(N)c1ccc2[nH]c(-c3cc(C(CC(=O)O)C(=O)O)cc(-c4cc(F)cc(F)c4)c3O)nc2c1 (stereo unspecified)	115	–
N=C(N)c1ccc2[nH]c(-c3cc(C(CC(=O)O)C(=O)O)cc(-c4cccc(CN)c4)c3O)nc2c1 (stereo unspecified)	18	780 nM
Cc1ccc(-c2cc(C(CC(=O)O)C(=O)O)cc(-c3nc4ccc(C(=N)N)cc4[nH]3)c2O)cc1 (stereo unspecified)	–	420 nM
Cc1cc(C)cc(-c2cc(C(CC(=O)O)C(=O)O)cc(-c3nc4cc(C(=N)N)ccc4[nH]3)c2O)c1 (stereo unspecified)	1080	29 nM
N=C(N)c1ccc2[nH]c(-c3cc(C(CC(=O)O)C(=O)O)cc(-c4cc(F)ccc4O)c3O)nc2c1 (stereo unspecified)	4400	–
N=C(N)c1ccc2[nH]c(-c3cc(C(CC(=O)O)C(=O)O)cc(-c4ccc(O)cc4)c3O)nc2c1 (stereo unspecified)	10	880 nM
N=C(N)c1ccc2[nH]c(-c3cc(C(CC(=O)O)C(=O)O)cc(-c4cccc(O)c4)c3O)nc2c1 (stereo unspecified)	99	88 nM
CC(=O)Nc1cccc(-c2cc(C(CC(=O)O)C(=O)O)cc(-c3nc4cc(C(=N)N)ccc4[nH]3)c2O)c1 (stereo unspecified)	118	–
N=C(N)c1ccc2[nH]c(-c3cc(C(CC(=O)O)C(=O)O)cc(-c4ccccc4CO)c3O)nc2c1 (stereo unspecified)	16	730 nM
N=C(N)c1ccc2[nH]c(-c3cc(C(CC(=O)O)C(=O)O)cc(-c4cccc([N+](=O)[O-])c4)c3O)nc2c1 (stereo unspecified)	268	–
N=C(N)c1ccc2[nH]c(-c3cc(C(CC(=O)O)C(=O)O)cc(-c4cccc(OC(F)F)c4)c3O)nc2c1 (stereo unspecified)	51	120 nM
N=C(N)c1ccc2nc(-c3cc(C(CC(=O)O)C(=O)O)cc(-c4cc(Cl)cc(Cl)c4)c3O)[nH]c2c1 (stereo unspecified)	–	27 nM
N=C(N)c1ccc2[nH]c(-c3cc(C(CC(=O)O)C(=O)O)cc(-c4ccccc4CS)c3O)nc2c1 (stereo unspecified)	103	64 nM
N=C(N)c1ccc2[nH]c(-c3cc(C(CC(=O)O)C(=O)O)ccc3O)nc2c1 (stereo unspecified)	1	6400 nM
N=C(N)c1ccc2nc(-c3cc(C(CC(=O)O)C(=O)O)cc(-c4ccc(F)c(Cl)c4)c3O)[nH]c2c1 (stereo unspecified)	–	130 nM
N=C(N)c1ccc2[nH]c(-c3cc(C(CC(=O)O)C(=O)O)cc(-c4ccccc4[N+](=O)[O-])c3O)nc2c1 (stereo unspecified)	25	–
N=C(N)c1ccc2[nH]c(-c3cc(C(CC(=O)O)C(=O)O)cc(-c4cc(Cl)ccc4Cl)c3O)nc2c1 (stereo unspecified)	35	250 nM
N=C(N)c1ccc2[nH]c(-c3cc(C(CC(=O)O)C(=O)O)cc(-c4cccc(CO)c4)c3O)nc2c1 (stereo unspecified)	216	–
